Results reported in ChEMBL document CHEMBL3351938, “C5-Alkyl-2-methylurea-Substituted Pyridines as a New Class of Glucokinase Activators” (ACS Med Chem Lett, 2014).
Calls of active or inactive are those of the source. The calls are words filed in the database; no cut-off is given here.

Target: T1, Hexokinase-4 (Homo sapiens) (UniProt P35557)
T1 sequence (whole entry): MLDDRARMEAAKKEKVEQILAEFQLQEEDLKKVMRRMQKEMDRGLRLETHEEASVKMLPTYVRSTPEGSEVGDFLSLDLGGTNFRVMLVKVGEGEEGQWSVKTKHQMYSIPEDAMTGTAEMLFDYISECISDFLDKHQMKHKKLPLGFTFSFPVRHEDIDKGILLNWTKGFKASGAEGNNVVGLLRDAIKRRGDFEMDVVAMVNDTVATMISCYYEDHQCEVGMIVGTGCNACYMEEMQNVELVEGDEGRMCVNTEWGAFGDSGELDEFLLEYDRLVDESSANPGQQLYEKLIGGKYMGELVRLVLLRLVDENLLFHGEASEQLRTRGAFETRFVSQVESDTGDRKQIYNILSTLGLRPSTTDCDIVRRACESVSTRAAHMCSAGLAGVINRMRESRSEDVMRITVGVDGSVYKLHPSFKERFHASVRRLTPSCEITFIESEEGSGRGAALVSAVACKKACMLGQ
Experiment: Activity of activated human recombinant Glucokinase assessed as maximum glucose phosphorylation measured over 5 mins by spectrophotometry relative to unactivated enzyme
Procedure, shortened: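 Recombinant human GK; V_max is the maximal velocity of glucose phosphorylation by activated GK divided by that of unactivated GK; n = 2.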

| Compound | Ratio |
| --- | --- |
| CCc1ncccc1Oc1cc(CC2CCCCC2)cnc1NC(=O)NC | 0.73 |
| CCc1ncccc1Oc1cc(CCCCOC)cnc1NC(=O)NC | 0.74 |
| CCOCCc1cnc(NC(=O)NC)c(Oc2cccnc2CC)c1 | 0.7 |
| CCn1nccc1Oc1cc(C[C@H]2CC[C@@H](O)CC2)cnc1NC(=O)NC | 0.66 |
| CNC(=O)Nc1ncc(CC2CCOCC2)cc1Oc1ccnn1C(C)C | 0.6 |
| CCn1nccc1Oc1cc(C[C@@H]2CCO[C@@H](COC)C2)cnc1NC(=O)NC | 0.78 |
| CCc1ncccc1Oc1cc(CC2CCOCC2)cnc1NC(=O)NC | 0.75 |
| CCn1nccc1Oc1cc(C[C@H]2C[C@@](C)(O)C2)cnc1NC(=O)NC | 0.8 |
| CCn1nccc1Oc1cc(C[C@H]2CC[C@H](O)CC2)cnc1NC(=O)NC | 0.79 |
| CCn1nccc1Oc1cc(CCCC(C)(C)O)cnc1NC(=O)NC | 0.75 |
| CCn1nccc1Oc1cc(C[C@H]2C[C@H](O)C2)cnc1NC(=O)NC | 0.96 |
| CCc1ncccc1Oc1cc(CCCCO)cnc1NC(=O)NC | 0.86 |
| CCn1nccc1Oc1cc(C[C@H]2CCO[C@H](COC)C2)cnc1NC(=O)NC | 0.76 |
| CCc1ncccc1Oc1cc(CCCC(C)(C)O)cnc1NC(=O)NC | 0.73 |
| CCn1nccc1Oc1cc(CCCCOC)cnc1NC(=O)NC | 0.83 |
| CCn1nccc1Oc1cc(C(O)C2CCOCC2)cnc1NC(=O)NC (stereo unspecified) | 0.82 |
| CCn1nc(COC)cc1Oc1cc(CC2CCOCC2)cnc1NC(=O)NC | 0.71 |
| CCc1ncccc1Oc1cc(CCCOC)cnc1NC(=O)NC | 0.78 |
| CCc1ncccc1Oc1cc(CC(C)C)cnc1NC(=O)NC | 0.82 |
| CCn1nccc1Oc1cc(C[C@H]2CC[C@](C)(O)CC2)cnc1NC(=O)NC | 0.71 |
| CCn1nccc1Oc1cc(C[C@H]2C[C@@H](O)C2)cnc1NC(=O)NC | 0.88 |
| CCn1nccc1Oc1cc(CN2CCOCC2)cnc1NC(=O)NC | 0.78 |
| CCn1nccc1Oc1cc(CC2CCOCC2)cnc1NC(=O)NC | 0.8 |
| CCn1nccc1Oc1cc(C[C@H]2CC[C@@](C)(O)CC2)cnc1NC(=O)NC | 0.82 |

Test system: Mus musculus
Experiment: Antidiabetic activity in C57Bl/6 mouse assessed as reduction in blood glucose AUC at 30 mg/kg, po administered 30 mins prior glucose challenge by oral glucose tolerance test
Format: functional, organism-based
Set-up: dose 30 mg/kg
Procedure, shortened: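 Oral dose–response OGTT in C57Bl/6 mice at 3, 10 and 30 mg/kg; blood glucose area-under-curve assessed; significance versus vehicle by two-way ANOVA.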

| Compound | Activity |
| --- | --- |
| CCn1nccc1Oc1cc(CC2CCOCC2)cnc1NC(=O)NC | Active |

Test system: Mus musculus
Experiment: Antidiabetic activity in fasted ob/ob mouse assessed as reduction in blood glucose AUC compound administered orally 30 mins prior glucose challenge by oral glucose tolerance test relative to control
Format: functional, organism-based
Procedure, shortened: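 OGTT in fasted ob/ob mice with oral doses of 0.3, 1, 3 and 10 mg/kg; blood glucose AUC compared to vehicle by two-way ANOVA.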

| Compound | Activity |
| --- | --- |
| CCn1nccc1Oc1cc(C[C@H]2C[C@](C)(O)C2)cnc1NC(=O)NC | Dose-dependent effect |
